Results reported in ChEMBL document CHEMBL6096655, “Discovery of a novel, selective CK2 inhibitor class with an unusual basic scaffold” (Eur J Med Chem, 2025).
One block for each compound: values may come before it. Calls of active or inactive are those of the source. No cut-off for these calls is given here.

Legend:
786-0 [1] = experiment: Antiproliferative activity against human 786-0 cells assessed as inhibition of cell growth at 30 uM measured after 3 to 4 days by MTT assay relative to control; format: functional; settings: time 3-4 day
How it was run: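 786-O cells (RPMI, 10% FCS) seeded at 5000 per well and left overnight. Compound was added at a single 30 µM concentration in 1% FCS medium (DMSO max. 0.2%). Cells grew 3–4 days at 37 °C, 5% CO₂, with no medium change, and were read by MTT. Percent inhibition is the mean of duplicates that differed by ≤10%.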

786-0 [2] = experiment: Antiproliferative activity against human 786-0 cells assessed as inhibition of cell growth measured after 3 to 4 days by MTT assay; format: functional; settings: time 3-4 day
How it was run: (§1)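 786-O or U937 cells grown in RPMI with 2 mM L-glutamine, 1% pen/strep and 10% FCS. Cells were seeded at 5000 per well and left overnight, then switched to 1% FCS medium containing compound or DMSO (max. 0.2% final). Growth ran 3–4 days at 37 °C in 5% CO₂ without medium change, followed by MTT read-out. GI50 is the mean ± SD of at least two independent experiments.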

U-937 = experiment: Antiproliferative activity against human U-937 cells assessed as inhibition of cell growth measured after 3 to 4 days by MTT assay; format: functional; settings: time 3-4 day; how it was run: as §1
[3] = Antiproliferative activity against HEK293 cells assessed as inhibition of cell growth measured after 3 to 4 days by MTT assay; format: toxicity, cell-based; settings: human, time 3-4 day
How it was run: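 HEK293 cells grown in DMEM with 2 mM L-glutamine, 1% pen/strep and 10% FCS. Cells were seeded at 5000 per well, left overnight, then given medium with 1% FCS plus compound or DMSO (max. 0.2% final). They were grown 3–4 days at 37 °C in 5% CO₂ with no medium change, and growth was read by MTT.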

786-0 [4] = experiment: Induction of cell death in human 786-0 cells assessed as cell viability at 5 uM measured after 11 hrs by CellCyteX live-cell microscopy analysis; format: functional, cell-based
How it was run: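 786-O cells seeded at 3×10³ per well and grown 24 h. Compound was then added in culture medium containing 125 nM Cytotox Green, at 0.2% (v/v) final DMSO, and kept at 37 °C in 5% CO₂. Green fluorescence images of dead cells were taken every 3 h by live-cell microscopy and normalized to the DMSO control. Results are representative of three independent measurements.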

[5] = Upregulation of PARP cleavage in human U-937 cells by measuring signal 1 at 2 uM measured after 48 hrs by immunoblot analysis; format: functional
How it was run: (§2)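 U937 cells exposed to compound or DMSO for 48 h, then lysed in Laemmli buffer. Lysates were run on 8–16% gradient SDS-PAGE, semi-dry blotted to PVDF and probed for PARP. Detection used IR-fluorescent secondary antibodies. The cleaved/uncleaved PARP signal ratio was obtained by densitometry. Results are representative of two independent experiments.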

[6] = Upregulation of PARP cleavage in human U-937 cells by measuring signal 1 at 5 uM measured after 48 hrs by immunoblot analysis; format: functional; how it was run: as §2
[7] = Upregulation of PARP cleavage in human U-937 cells by measuring signal 2 at 2 uM measured after 48 hrs by immunoblot analysis; format: functional
How it was run: (§3)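 U937 lymphoma cells grown in RPMI with 2 mM L-glutamine, 1 % pen/strep and 10 % FCS; exposed to compound or DMSO solvent control for 48 h. Total cellular proteins harvested and immunoblotted with an antibody against phosphorylated CK2-substrate motifs and for PARP. Read-out is the densitometric ratio of cleaved to uncleaved PARP signal. Representative of two independent experiments.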

[8] = Upregulation of PARP cleavage in human U-937 cells by measuring signal 2 at 5 uM measured after 48 hrs by immunoblot analysis; format: functional; how it was run: as §3
[9] = Upregulation of PARP cleavage in human U-937 cells by measuring signal 2 at 10 uM measured after 48 hrs by immunoblot analysis; format: functional; how it was run: as §2
[10] = target: Signal transducer and activator of transcription 3 (Homo sapiens) (UniProt P40763); experiment: Inhibition of STAT3 phosphorylation in human 786-O cells at 10 uM measured after 48 hrs by immunoblot analysis relative to control
[11] = target: T1, Hsp90 co-chaperone Cdc37 (Homo sapiens) (UniProt Q16543); experiment: Inhibition of CDC37 phosphorylation in human 786-O cells at 10 uM measured after 48 hrs by immunoblot analysis relative to control
T1 sequence (whole entry): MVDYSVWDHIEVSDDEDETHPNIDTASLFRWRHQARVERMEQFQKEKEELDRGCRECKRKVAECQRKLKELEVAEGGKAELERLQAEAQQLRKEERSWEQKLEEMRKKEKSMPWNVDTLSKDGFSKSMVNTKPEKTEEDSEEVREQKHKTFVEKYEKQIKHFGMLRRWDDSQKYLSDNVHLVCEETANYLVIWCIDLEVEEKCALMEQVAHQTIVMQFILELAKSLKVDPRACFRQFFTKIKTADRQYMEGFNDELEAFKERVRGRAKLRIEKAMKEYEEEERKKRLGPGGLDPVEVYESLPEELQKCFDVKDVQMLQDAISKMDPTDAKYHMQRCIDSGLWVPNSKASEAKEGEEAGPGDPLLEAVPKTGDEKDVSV

[12] = target: Eukaryotic translation initiation factor 2 subunit 2 (Homo sapiens) (UniProt P20042); experiment: Inhibition of eIF2beta phosphorylation in human 786-O cells at 10 uM measured after 48 hrs by immunoblot analysis relative to control
[13] = target: T2, Casein kinase II subunit alpha (Homo sapiens, UniProt P68400); experiment: Inhibition of CK2alpha (unknown origin) assessed as residual activity at 5 uM relative to control
Target sequence in this assay (P68400 whole entry, looked up): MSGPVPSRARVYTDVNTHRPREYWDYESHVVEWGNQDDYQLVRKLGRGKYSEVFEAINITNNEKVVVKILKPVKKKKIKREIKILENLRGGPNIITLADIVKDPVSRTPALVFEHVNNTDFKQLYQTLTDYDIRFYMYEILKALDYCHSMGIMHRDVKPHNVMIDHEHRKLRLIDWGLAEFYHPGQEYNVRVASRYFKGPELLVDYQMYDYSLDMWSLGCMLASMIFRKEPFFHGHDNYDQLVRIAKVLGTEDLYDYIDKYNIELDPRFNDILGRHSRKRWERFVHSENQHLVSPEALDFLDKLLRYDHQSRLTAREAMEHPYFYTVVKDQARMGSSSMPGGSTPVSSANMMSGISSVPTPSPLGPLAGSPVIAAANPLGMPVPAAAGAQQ

[14] = target: T2, Casein kinase II subunit alpha; experiment: Inhibition of CK2alpha (unknown origin)
Target sequence in this assay (P68400 whole entry): as the sequence (P68400 whole entry, looked up) above

HCT-116 = experiment: Antiproliferative activity against human HCT-116 cells measured after 72 hrs by alamar blue staining based fluorescence assay; format: functional

Chain of Signal transducer and activator of transcription 3 (Homo sapiens) (P40763 whole entry): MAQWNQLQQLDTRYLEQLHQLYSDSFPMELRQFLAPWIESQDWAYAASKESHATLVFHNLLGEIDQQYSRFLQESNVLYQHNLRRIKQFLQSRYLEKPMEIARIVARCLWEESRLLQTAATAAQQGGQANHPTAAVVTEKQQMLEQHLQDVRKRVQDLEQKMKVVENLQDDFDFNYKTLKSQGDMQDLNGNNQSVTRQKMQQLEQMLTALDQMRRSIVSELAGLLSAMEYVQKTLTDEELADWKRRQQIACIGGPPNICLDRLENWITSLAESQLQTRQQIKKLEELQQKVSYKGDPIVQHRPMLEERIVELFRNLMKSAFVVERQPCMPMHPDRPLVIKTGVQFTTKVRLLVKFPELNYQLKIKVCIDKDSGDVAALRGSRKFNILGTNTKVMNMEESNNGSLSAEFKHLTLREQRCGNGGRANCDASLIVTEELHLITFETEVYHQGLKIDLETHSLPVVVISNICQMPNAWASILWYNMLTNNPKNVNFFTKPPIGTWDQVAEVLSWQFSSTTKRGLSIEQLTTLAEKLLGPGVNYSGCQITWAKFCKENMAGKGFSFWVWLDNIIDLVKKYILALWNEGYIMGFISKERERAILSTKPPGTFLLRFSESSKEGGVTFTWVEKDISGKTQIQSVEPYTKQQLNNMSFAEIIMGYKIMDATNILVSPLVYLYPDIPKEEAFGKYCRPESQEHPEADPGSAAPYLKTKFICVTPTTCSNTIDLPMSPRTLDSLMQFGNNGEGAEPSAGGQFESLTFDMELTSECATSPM
Chain of Eukaryotic translation initiation factor 2 subunit 2 (Homo sapiens) (P20042 whole entry): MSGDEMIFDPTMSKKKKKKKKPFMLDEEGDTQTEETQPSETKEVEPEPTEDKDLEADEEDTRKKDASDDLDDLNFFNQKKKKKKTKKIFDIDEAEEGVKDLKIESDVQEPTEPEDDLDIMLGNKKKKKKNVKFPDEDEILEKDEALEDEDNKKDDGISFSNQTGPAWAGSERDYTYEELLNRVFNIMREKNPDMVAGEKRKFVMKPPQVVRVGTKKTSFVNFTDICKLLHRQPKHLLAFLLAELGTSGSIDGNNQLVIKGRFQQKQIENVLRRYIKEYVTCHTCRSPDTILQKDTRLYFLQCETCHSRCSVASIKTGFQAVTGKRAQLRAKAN

GI50 (786-0 [2]): 5.5 µM | GI50 (U-937): 4 µM | inhibition [10]: 100% | inhibition [11]: 73% | inhibition [12]: 96%
Compound: O=C(O)c1ccc2c(c1)nc(Nc1cccc(Cl)c1)c1ccncc12 [SILMITASERTIB]
inhibition (786-0 [1]): inactive | GI50 [3]: > 30 µM | Activity (786-0 [4]): Not active; Compound Showed Poor Efficacy To Induce Cell Death | Activity [5]: 82% | Activity [6]: 88% | Activity [7]: 0% | Activity [8]: 91% | Activity [9]: 39%

GI50 (786-0 [2]): 14.7 µM
Compound: Cc1ccc(N2CCN(c3ncnc4sc5c(c34)CCNC5)CC2)cc1
inhibition at 30 µM (786-0 [1]): 78.2%

Activity [13]: 23% | IC50 [14]: 0.15 µM
Compound: Cc1nc2c(Br)c(Br)c(Br)c(Br)c2n1CCCN

GI50 (786-0 [2]): 6.6 µM
Compound: Brc1ccccc1/C=N/Nc1ncnc2sc3c(c12)CCNC3
inhibition at 30 µM (786-0 [1]): 99.2%

GI50 (786-0 [2]): 29.5 µM
Compound: COc1cccc(N2CCN(c3ncnc4sc5c(c34)CCNC5)CC2)c1
inhibition at 30 µM (786-0 [1]): 50.2%

GI50 (786-0 [2]): 30 µM
Compound: Cc1ccccc1N1CCN(c2ncnc3sc4c(c23)CCNC4)CC1
inhibition at 30 µM (786-0 [1]): 52.1%

GI50 (786-0 [2]): 5.7 µM | GI50 (U-937): 1.8 µM | GI50 (HCT-116): > 10 µM
Compound: CCC(=O)Nc1cc(Nc2cc(NC3CC3)n3ncc(C#N)c3n2)ccc1C
GI50 [3]: > 30 µM | Activity (786-0 [4]): Not active; Compound Showed Poor Efficacy To Induce Cell Death | Activity [6]: 91% | Activity [7]: 0%

GI50 (786-0 [2]): 15 µM
Compound: Fc1cccc(N2CCN(c3ncnc4sc5c(c34)CCNC5)CC2)c1
inhibition at 30 µM (786-0 [1]): 74.6%

Further lines, the compound ahead of its results:

Compound: Cc1cccc(N2CCN(c3ncnc4sc5c(c34)CCNC5)CC2)c1
inhibition at 30 µM (786-0 [1]): 47.2%

Compound: COc1ccc(N2CCN(c3ncnc4sc5c(c34)CCNC5)CC2)cc1
inhibition at 30 µM (786-0 [1]): 27.7%

Compound: Fc1ccccc1N1CCN(c2ncnc3sc4c(c23)CCNC4)CC1
inhibition at 30 µM (786-0 [1]): 35.8%

Compound: c1ccc(N2CCN(c3ncnc4sc5c(c34)CCNC5)CC2)cc1
inhibition at 30 µM (786-0 [1]): 15.9%

Compound: Fc1ccc(N2CCN(c3ncnc4sc5c(c34)CCNC5)CC2)cc1
inhibition at 30 µM (786-0 [1]): 25.3%

Compound: COc1ccccc1N1CCN(c2ncnc3sc4c(c23)CCNC4)CC1
inhibition at 30 µM (786-0 [1]): 36.7%
